Assay results from ChEMBL document CHEMBL1909630, “Azaxanthene based selective glucocorticoid receptor modulators: design, synthesis, and pharmacological evaluation of (S)-4-(5-(1-((1,3,4-thiadiazol-2-yl)amino)-2-methyl-1-oxopropan-2-yl)-5H-chromeno[2,3-b]pyridin-2-yl)-2-fluoro-N,N-dimethylbenzamide (BMS-776532) and its methylene homologue …” (J Med Chem, 2011).

What was measured:
Blood [1] = assay: Antiinflammatory activity in human whole blood assessed as inhibition of LPS-induced TNFalpha production after overnight incubation by ELISA relative to Dexamethasone; format: functional
How it was run: (§1)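 Whole blood from two donors per experiment was collected into ACD-A. Compounds were added and the blood was incubated about 20 h at 37 °C under 5% CO2. Blood was then stimulated for 5 h with LPS (final 100 ng/mL, for TNFα) or IL-1β (final 10 ng/mL, for IL-8). Plasma TNFα or IL-8 was measured by ELISA. Efficacy was expressed as % of dexamethasone, and values are means of at least two experiments.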

Blood [2] = assay: Antiinflammatory activity in human whole blood assessed as inhibition of IL-1beta-induced IL-8 production after overnight incubation by ELISA; format: functional, tissue-based; how it was run: as §1
MG-63 [3] = assay: Induction of glutamine synthase expression in human MG63 cells after overnight incubation by spectrophotometry; format: cell-based
Glucocorticoid receptor [4] = molecular target: T1, Glucocorticoid receptor (Homo sapiens, UniProt P04150); assay: Transactivation activity at GR-alpha in human NP1 Hela cells assessed as induction of GAL4-DBD after 20 hrs by luciferase reporter gene assay; format: cell-based
T1 sequence (P04150 whole entry): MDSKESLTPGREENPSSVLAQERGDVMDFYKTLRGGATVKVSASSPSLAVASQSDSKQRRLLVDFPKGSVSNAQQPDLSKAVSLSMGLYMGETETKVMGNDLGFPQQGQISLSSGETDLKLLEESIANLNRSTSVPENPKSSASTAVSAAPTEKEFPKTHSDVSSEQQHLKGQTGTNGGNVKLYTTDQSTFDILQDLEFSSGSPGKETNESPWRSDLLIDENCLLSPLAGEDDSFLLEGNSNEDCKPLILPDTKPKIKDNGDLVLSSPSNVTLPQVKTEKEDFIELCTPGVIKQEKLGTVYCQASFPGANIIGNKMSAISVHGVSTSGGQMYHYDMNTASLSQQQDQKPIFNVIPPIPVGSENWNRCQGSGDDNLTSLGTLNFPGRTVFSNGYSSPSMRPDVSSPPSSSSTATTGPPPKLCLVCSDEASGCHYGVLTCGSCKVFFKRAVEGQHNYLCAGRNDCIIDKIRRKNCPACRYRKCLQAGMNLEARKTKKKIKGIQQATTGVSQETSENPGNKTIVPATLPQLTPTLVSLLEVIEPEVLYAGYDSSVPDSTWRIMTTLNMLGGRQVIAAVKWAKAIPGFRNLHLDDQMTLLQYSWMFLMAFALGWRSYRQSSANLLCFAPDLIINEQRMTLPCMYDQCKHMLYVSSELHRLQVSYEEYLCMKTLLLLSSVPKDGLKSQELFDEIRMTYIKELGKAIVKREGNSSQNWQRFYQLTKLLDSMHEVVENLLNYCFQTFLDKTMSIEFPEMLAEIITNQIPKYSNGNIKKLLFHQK

[5] = AUC in Sprague-Dawley rat at 50 mg/kg, po; format: ADME, organism-based; parameters: dose 50 mg/kg, route oral; conditions: plasma
How it was run: (§2)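 Male Sprague-Dawley rats received a single intravenous (1 mg/kg) or oral (10 or 50 mg/kg) dose. Plasma pharmacokinetic parameters were derived from these profiles.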

[6] = Half life in Sprague-Dawley rat at 1 mg/kg, iv; format: ADME, organism-based; parameters: dose 1 mg/kg, route intravenous; conditions: in vivo; how it was run: as §2
[7] = Oral bioavailability in Sprague-Dawley rat at 10 mg/kg; format: ADME, organism-based; conditions: in vivo; how it was run: as §2
[8] = Tmax in Sprague-Dawley rat at 10 mg/kg, po; format: ADME, organism-based; parameters: dose 10 mg/kg, route oral; conditions: in vivo; how it was run: as §2
Androgen receptor = molecular target: T2, Androgen receptor (Homo sapiens, UniProt P10275); assay: Displacement of fluorescently labeled ligand from androgen receptor by fluorescence polarization assay
T2 sequence (P10275 whole entry): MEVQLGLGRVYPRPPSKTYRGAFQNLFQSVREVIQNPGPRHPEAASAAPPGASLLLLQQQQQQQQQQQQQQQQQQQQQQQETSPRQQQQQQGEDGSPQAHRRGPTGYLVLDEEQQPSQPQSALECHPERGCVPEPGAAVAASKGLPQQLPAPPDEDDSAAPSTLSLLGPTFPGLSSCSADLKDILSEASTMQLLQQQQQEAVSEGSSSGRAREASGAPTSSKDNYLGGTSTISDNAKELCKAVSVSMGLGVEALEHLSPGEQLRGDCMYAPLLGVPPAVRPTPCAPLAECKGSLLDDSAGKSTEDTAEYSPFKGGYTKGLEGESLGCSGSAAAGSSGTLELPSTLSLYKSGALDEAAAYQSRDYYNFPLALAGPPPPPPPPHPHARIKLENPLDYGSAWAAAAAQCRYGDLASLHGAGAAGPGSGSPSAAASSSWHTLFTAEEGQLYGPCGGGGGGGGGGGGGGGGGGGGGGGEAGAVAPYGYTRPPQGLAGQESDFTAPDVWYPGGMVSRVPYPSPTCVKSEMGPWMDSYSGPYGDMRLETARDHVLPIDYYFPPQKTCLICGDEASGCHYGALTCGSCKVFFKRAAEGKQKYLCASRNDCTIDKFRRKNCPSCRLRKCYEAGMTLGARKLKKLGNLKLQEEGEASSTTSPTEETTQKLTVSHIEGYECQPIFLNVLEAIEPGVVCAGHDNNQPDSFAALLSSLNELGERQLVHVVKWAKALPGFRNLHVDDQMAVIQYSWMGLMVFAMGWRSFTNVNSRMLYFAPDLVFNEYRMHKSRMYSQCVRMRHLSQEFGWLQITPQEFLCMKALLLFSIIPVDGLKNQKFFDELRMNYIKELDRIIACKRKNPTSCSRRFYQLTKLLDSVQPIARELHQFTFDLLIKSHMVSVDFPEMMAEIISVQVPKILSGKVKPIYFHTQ
How it was run: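 Binding was measured by fluorescence polarization competition between compound and a fluorescent ligand for full-length receptor or ligand-binding domain. Values are means of at least two experiments.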

Rattus norvegicus = assay: Antiinflammatory activity in po dosed Freund's complete adjuvant-induced Lewis rat arthritis model assessed as reduction in paw swelling administered once daily for 21 days; format: functional; conditions: 504 h
How it was run: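 Male Lewis rats were inoculated with Mycobacterium butyricum in incomplete Freund's adjuvant. Oral dosing was daily and preventative, running from day 0 to day 21. Onset and progression of arthritis were followed, and ED50 was estimated from the dose response.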

[9] = Volume of distribution at steady state in Sprague-Dawley rat at 1 mg/kg, iv; format: ADME, organism-based; parameters: dose 1 mg/kg, route intravenous; conditions: in vivo, read-out: Vdss; how it was run: as §2
Glucocorticoid receptor [10] = molecular target: T1, Glucocorticoid receptor; assay: Transrepression activity at glucocorticoid receptor alpha in phorbol myristate acetate-stimulated human A549 cells assessed as inhibition of AP1 response element by luciferase reporter gene assay; format: cell-based
Blood [11] = assay: Antiinflammatory activity in human whole blood assessed as inhibition of LPS-induced TNFalpha production after overnight incubation by ELISA; format: functional, tissue-based; how it was run: as §1
MG-63 [12] = assay: Induction of glutamine synthase expression in human MG63 cells after overnight incubation by spectrophotometry relative to prednisolone; format: cell-based
[13] = Membrane permeability by PAMPA; format: ADME

EC50 (Blood [2])	EC50 (MG-63 [3])	EC50 (Glucocorticoid receptor [4])	AUC [5]	half-life [6]	bioavailability [7]	Tmax [8]	Ki (Androgen receptor)	Vd [9]	EC50 (Glucocorticoid receptor [10])	EC50 (Blood [11])	permeability [13]	Compound	Imax (Blood [1])	ED50 (Rattus norvegicus)	Emax (MG-63 [12])
0.628 µM	0.207 µM	0.0985 µM	28.1 µg·h/mL	24 min	17%	60 min	> 5 µM	0.5 L/kg	0.0177 µM	0.379 µM	permeable	CCN(C)C(=O)c1ccc(-c2ccc3c(n2)Oc2ccccc2[C@@H]3C(C)(C)C(=O)Nc2nncs2)cc1F	91%	8 mg/kg	53%
1.14 µM	0.044 µM	0.242 µM	20.2 µg·h/mL	36 min	20%	78 min	> 5 µM	1 L/kg	0.0332 µM	0.83 µM	permeable	CN(C)C(=O)c1ccc(-c2ccc3c(n2)Oc2ccccc2[C@H]3C(C)(C)C(=O)Nc2nncs2)cc1F	83%	17 mg/kg	33%
